Experimental data from ChEMBL document CHEMBL1152146, “Non-nucleoside inhibitors of the hepatitis C virus NS5B RNA-dependant RNA polymerase: 2-aryl-3-heteroaryl-1,3-thiazolidin-4-one derivatives” (Bioorg Med Chem Lett, 2008).

What was measured:
[1] = molecular target: Replicase polyprotein 1ab (Severe acute respiratory syndrome-related coronavirus) (UniProt P0C6X7); assay: Inhibition of SARS coronavirus nsp12 at 0.5 mM
Hepatitis C virus [2] = assay: Inhibition of HCV 1b NS5B Cdelta21 polymerase at 0.25 mM relative to control; set-up: species or system Hepatitis C virus subtype 1b
In short: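 His-tagged NS5BCΔ21 (genotype 1b) RdRp assay with compound at 0.25 mM and DMSO constant at 10%. Activity without inhibitor, after subtraction of residual background, set as 100%. Values are the mean of at least three independent measurements.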

Hepatitis C virus [3] = assay: Inhibition of HCV 1b NS5B Cdelta21 polymerase; set-up: species or system Hepatitis C virus subtype 1b
In short: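 N-terminal His-tagged NS5B lacking the C-terminal 21 residues (genotype 1b). RdRp activity read as total incorporation of radiolabeled UTP on poly rA/U12. IC50 taken from dose–response curves of 8–12 concentrations, run in duplicate in two independent experiments. DMSO held at 10% in all reactions.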

Escherichia coli = assay: Inhibition of Escherichia coli DNA polymerase 1 Klenow fragment at 0.5 mM

Structure (SMILES) | inhibition [1] [%] | inhibition at 250 µM (Hepatitis C virus [2]) [%] | IC50 (Hepatitis C virus [3]) [µM] | inhibition (Escherichia coli) [%]
O=C(NN1C(=O)CSC1c1ccccc1F)c1cc(-c2ccc(F)cc2F)ccc1O (stereo not given) | < 50 | 92.4 | 48 | –
O=C1CSC(c2ccc(F)cc2)N1c1ccccn1 (stereo not given) | < 50 | 98 | 31.9 | < 50
O=C1CSC2(CCN(Cc3ccccc3)CC2)N1c1ccccn1 | < 50 | 85.6 | 71.9 | < 50
Cc1cc(-c2ccccc2)nc(N2C(=O)CSC2c2c(F)cccc2Cl)n1 (stereo not given) | < 50 | 65.5 | – | < 50
O=C1CSC(c2c(F)cccc2Cl)N1c1ccc2ccccc2n1 (stereo not given) | < 50 | 60 | – | < 50
COc1cc(O)c2c(c1)oc(=O)c1c3cc(O)c(O)cc3oc21 [WEDELOLACTONE] | – | – | 36.1 | –
O=C1CSC(c2c(Cl)cccc2Cl)N1c1nc(-c2ccccc2)cc(-c2ccccc2)n1 (stereo not given) | < 50 | 73.1 | – | < 50
O=C1CSC(c2c(Cl)cccc2Cl)N1c1nc(-c2ccccc2)cc(C(F)(F)F)n1 (stereo not given) | < 50 | 66.4 | – | < 50
Cc1cc(-c2ccccc2)nc(N2C(=O)CSC2c2c(Cl)cccc2Cl)n1 (stereo not given) | < 50 | 63.6 | – | < 50
Cc1cccc(N2C(=O)CSC2c2ccc(-c3cccnc3)cc2)n1 (stereo not given) | < 50 | 64.2 | – | < 50
CCc1nnc(N2C(=O)CSC2c2c(F)cccc2F)s1 (stereo not given) | < 50 | – | – | –
CN(C)c1ccc(C2SCC(=O)N2c2ccccn2)cc1 (stereo not given) | < 50 | 76.4 | – | < 50
CC1SC(c2c(Cl)cccc2Cl)N(c2ccccn2)C1=O (stereo not given) | < 50 | 73 | – | < 50
CC1SC(c2c(Cl)cccc2Cl)N(Cc2cccnc2)C1=O (stereo not given) | < 50 | 95.6 | 41.8 | < 50
O=C1CSC(c2c(Cl)cccc2Cl)N1Cc1cccnc1 (stereo not given) | < 50 | 75.6 | – | < 50
O=C1CCSC(c2c(Cl)cccc2Cl)N1Cc1ccco1 (stereo not given) | < 50 | 94.2 | 52.6 | < 50
O=C1CSC(c2c(Br)cccc2Br)N1Cc1cccs1 (stereo not given) | < 50 | 62.3 | – | < 50
Cc1cc(C(F)(F)F)nc(N2C(=O)CSC2c2c(Cl)cccc2Cl)n1 (stereo not given) | < 50 | 72.1 | – | < 50
CC1SC(c2c(Cl)cccc2Cl)N(Cc2ccco2)C1=O (stereo not given) | < 50 | 97.8 | 32.2 | < 50
O=C1CSC(c2ccc(-c3ccnc4ccccc34)cc2)N1c1ccccn1 (stereo not given) | < 50 | 62.2 | – | < 50
Cc1cccc(N2C(=O)CSC2c2ccc(N(C)C)cc2)n1 (stereo not given) | < 50 | 84.7 | 79.4 | < 50
O=C1CSC(c2c(F)cccc2Cl)N1c1nc(-c2ccccc2)cc(-c2ccccc2)n1 (stereo not given) | < 50 | 70.6 | – | < 50
O=C1CSC(c2c(Cl)cccc2Cl)N1Cc1ccco1 (stereo not given) | < 50 | 72.3 | – | < 50
Cc1cc(C(F)(F)F)nc(N2C(=O)CSC2c2c(Br)cccc2Br)n1 (stereo not given) | < 50 | 76.3 | – | < 50
Cc1cc(C(F)(F)F)nc(N2C(=O)CSC2c2c(F)cccc2Cl)n1 (stereo not given) | < 50 | 63.6 | – | < 50
O=C1CSC(c2c(F)cccc2F)N1c1nc(-c2ccccc2)cc(-c2ccccc2)n1 (stereo not given) | < 50 | 73.3 | – | < 50
